Laboratory results reported in ChEMBL document CHEMBL4680134, “Structural optimization of natural product nordihydroguaretic acid to discover novel analogues as AcrB inhibitors” (Eur J Med Chem, 2020).

Key:
[1] = Growth inhibition of Escherichia coli BW25113 expressing AcrB at 512 ug/ml after 18 hrs by broth microdilution assay; settings: dose 512 µg/ml
Procedure, shortened: (§1)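 MIC determined by 96-well broth microdilution in E. coli BW25113 expressing AcrB ((+)AcrB) and an isogenic acrB-deleted strain ((-)AcrB). Used to set the compound concentrations for synergy testing that produce no direct antibacterial effect.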

[2] = Growth inhibition of Escherichia coli harboring AcrB deletion mutant at 64 ug/ml after 18 hrs by broth microdilution assay; settings: dose 64 µg/ml; procedure, shortened: as §1
[3] = target: T1, Multidrug efflux pump subunit AcrB (Escherichia coli (strain K12)) (UniProt P31224); experiment: Inhibition of AcrB in Escherichia coli BW25113 assessed as potentiation of chloramphenicol induced antibacterial activity by measuring chloramphenicol MIC at 16 ug/ml measured after 18 hrs by checkerboard titration method (reference value: 8 ug/ml); settings: dose 16.0 µg/ml
T1 sequence (whole entry): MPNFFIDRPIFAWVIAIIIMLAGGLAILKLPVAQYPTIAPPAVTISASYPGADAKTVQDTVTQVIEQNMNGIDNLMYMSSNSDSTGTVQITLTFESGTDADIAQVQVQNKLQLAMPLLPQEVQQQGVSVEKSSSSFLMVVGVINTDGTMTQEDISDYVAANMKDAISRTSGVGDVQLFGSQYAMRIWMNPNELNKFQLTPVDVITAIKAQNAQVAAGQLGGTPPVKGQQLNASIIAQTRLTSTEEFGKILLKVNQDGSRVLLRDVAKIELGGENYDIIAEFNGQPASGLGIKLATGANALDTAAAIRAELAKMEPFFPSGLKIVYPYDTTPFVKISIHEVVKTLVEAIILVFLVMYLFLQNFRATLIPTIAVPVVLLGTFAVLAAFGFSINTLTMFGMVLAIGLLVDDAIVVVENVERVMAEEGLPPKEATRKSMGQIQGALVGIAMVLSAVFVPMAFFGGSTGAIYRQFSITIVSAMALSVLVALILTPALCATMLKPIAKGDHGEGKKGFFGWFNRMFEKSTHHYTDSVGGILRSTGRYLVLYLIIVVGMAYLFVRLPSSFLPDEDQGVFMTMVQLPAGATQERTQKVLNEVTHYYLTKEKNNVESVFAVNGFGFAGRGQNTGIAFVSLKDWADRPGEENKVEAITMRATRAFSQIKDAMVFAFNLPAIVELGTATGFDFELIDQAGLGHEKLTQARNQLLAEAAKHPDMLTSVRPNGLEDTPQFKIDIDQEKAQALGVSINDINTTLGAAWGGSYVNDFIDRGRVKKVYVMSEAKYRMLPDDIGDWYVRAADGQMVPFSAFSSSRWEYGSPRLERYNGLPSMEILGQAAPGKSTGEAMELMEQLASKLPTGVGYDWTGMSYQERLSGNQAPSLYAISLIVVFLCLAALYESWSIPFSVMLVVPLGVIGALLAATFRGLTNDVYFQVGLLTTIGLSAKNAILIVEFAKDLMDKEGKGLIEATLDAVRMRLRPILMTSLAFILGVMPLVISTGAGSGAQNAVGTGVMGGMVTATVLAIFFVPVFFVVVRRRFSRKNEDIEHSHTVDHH

[4] = target: T1, Multidrug efflux pump subunit AcrB (Escherichia coli (strain K12)); experiment: Inhibition of AcrB in Escherichia coli BW25113 assessed as potentiation of chloramphenicol induced antibacterial activity by measuring chloramphenicol MIC at 32 ug/ml measured after 18 hrs by checkerboard titration method (reference value: 8 ug/ml); settings: dose 32.0 µg/ml
[5] = target: T1, Multidrug efflux pump subunit AcrB (Escherichia coli (strain K12)); experiment: Inhibition of AcrB in Escherichia coli BW25113 assessed as potentiation of chloramphenicol induced antibacterial activity by measuring chloramphenicol MIC at 64 ug/ml measured after 18 hrs by checkerboard titration method (reference value: 8 ug/ml); settings: dose 64.0 µg/ml
[6] = target: T1, Multidrug efflux pump subunit AcrB (Escherichia coli (strain K12)); experiment: Inhibition of AcrB in Escherichia coli BW25113 assessed as potentiation of chloramphenicol induced antibacterial activity by measuring chloramphenicol MIC at 128 ug/ml measured after 18 hrs by checkerboard titration method (reference value: 8 ug/ml); settings: dose 128.0 µg/ml
[7] = target: T1, Multidrug efflux pump subunit AcrB (Escherichia coli (strain K12)); experiment: Inhibition of AcrB in Escherichia coli BW25113 assessed as potentiation of erythromycin induced antibacterial activity by measuring erythromycin MIC at 16 ug/ml measured after 18 hrs by checkerboard titration method (reference value: 64 ug/ml); settings: dose 16.0 µg/ml
[8] = target: T1, Multidrug efflux pump subunit AcrB (Escherichia coli (strain K12)); experiment: Inhibition of AcrB in Escherichia coli BW25113 assessed as potentiation of erythromycin induced antibacterial activity by measuring erythromycin MIC at 128 ug/ml measured after 18 hrs by checkerboard titration method (reference value: 64 ug/ml); settings: dose 128.0 µg/ml
[9] = target: T1, Multidrug efflux pump subunit AcrB (Escherichia coli (strain K12)); experiment: Inhibition of AcrB in Escherichia coli BW25113 assessed as potentiation of tetraphenylphosphonium induced antibacterial activity by measuring tetraphenylphosphonium MIC at 32 ug/ml measured after 18 hrs by checkerboard titration method (reference value: 1024 ug/ml); settings: dose 32.0 µg/ml
[10] = target: T1, Multidrug efflux pump subunit AcrB (Escherichia coli (strain K12)); experiment: Inhibition of AcrB in Escherichia coli BW25113 assessed as potentiation of tetraphenylphosphonium induced antibacterial activity by measuring tetraphenylphosphonium MIC at 64 ug/ml measured after 18 hrs by checkerboard titration method (reference value: 1024 ug/ml); settings: dose 64.0 µg/ml
[11] = target: T1, Multidrug efflux pump subunit AcrB (Escherichia coli (strain K12)); experiment: Inhibition of AcrB in Escherichia coli BW25113 assessed as potentiation of tetraphenylphosphonium induced antibacterial activity by measuring tetraphenylphosphonium MIC at 128 ug/ml measured after 18 hrs by checkerboard titration method (reference value: 1024 ug/ml); settings: dose 128.0 µg/ml
[12] = target: T1, Multidrug efflux pump subunit AcrB (Escherichia coli (strain K12)); experiment: Inhibition of AcrB in Escherichia coli BW25113 assessed as potentiation of levofloxacin induced antibacterial activity by measuring levofloxacin MIC at 16 ug/ml measured after 18 hrs by checkerboard titration method (reference value: 0.06 ug/ml); settings: dose 16.0 µg/ml
[13] = target: T1, Multidrug efflux pump subunit AcrB (Escherichia coli (strain K12)); experiment: Inhibition of AcrB in Escherichia coli BW25113 assessed as potentiation of levofloxacin induced antibacterial activity by measuring levofloxacin MIC at 32 ug/ml measured after 18 hrs by checkerboard titration method (reference value: 0.06 ug/ml); settings: dose 32.0 µg/ml
[14] = target: T1, Multidrug efflux pump subunit AcrB (Escherichia coli (strain K12)); experiment: Inhibition of AcrB in Escherichia coli BW25113 assessed as potentiation of levofloxacin induced antibacterial activity by measuring levofloxacin MIC at 64 ug/ml measured after 18 hrs by checkerboard titration method (reference value: 0.06 ug/ml); settings: dose 64.0 µg/ml
[15] = target: T1, Multidrug efflux pump subunit AcrB (Escherichia coli (strain K12)); experiment: Inhibition of AcrB in Escherichia coli BW25113 assessed as potentiation of levofloxacin induced antibacterial activity by measuring levofloxacin MIC at 128 ug/ml measured after 18 hrs by checkerboard titration method (reference value: 0.06 ug/ml); settings: dose 128.0 µg/ml
[16] = target: T1, Multidrug efflux pump subunit AcrB (Escherichia coli (strain K12)); experiment: Inhibition of AcrB in Escherichia coli BW25113 assessed as potentiation of rifampicin induced antibacterial activity by measuring rifampicin MIC at 32 ug/ml measured after 18 hrs by checkerboard titration method (reference value: 16 ug/ml); settings: dose 32.0 µg/ml
[17] = target: T1, Multidrug efflux pump subunit AcrB (Escherichia coli (strain K12)); experiment: Inhibition of AcrB in Escherichia coli BW25113 assessed as potentiation of rifampicin induced antibacterial activity by measuring rifampicin MIC at 64 ug/ml measured after 18 hrs by checkerboard titration method (reference value: 16 ug/ml); settings: dose 64.0 µg/ml

Oc1ccc(CCCCc2cc(O)c(O)c(O)c2)cc1O
growth inhibition (GI) [1]: Non-Toxic | growth inhibition (GI) [2]: Non-Toxic | MIC [3]: 8 µg/mL | MIC [4]: 8 µg/mL | MIC [5]: 8 µg/mL | MIC [6]: 8 µg/mL | MIC [7]: 64 µg/mL | MIC [8]: 32 µg/mL | MIC [9]: 512 µg/mL | MIC [10]: 512 µg/mL | MIC [11]: 256 µg/mL | MIC [12]: 0.06 µg/mL | MIC [13]: 0.06 µg/mL | MIC [14]: 0.06 µg/mL | MIC [15]: 0.06 µg/mL | MIC [16]: 16 µg/mL | MIC [17]: 16 µg/mL

O=C(NCCc1ccc(O)c(O)c1)c1ccc(Br)cc1
growth inhibition (GI) [1]: Non-Toxic | growth inhibition (GI) [2]: Non-Toxic | MIC [3]: 8 µg/mL | MIC [4]: 8 µg/mL | MIC [5]: 8 µg/mL | MIC [6]: 8 µg/mL | MIC [7]: 64 µg/mL | MIC [8]: 32 µg/mL | MIC [9]: 1020 µg/mL | MIC [10]: 1020 µg/mL | MIC [11]: 1020 µg/mL | MIC [12]: 0.06 µg/mL | MIC [13]: 0.06 µg/mL | MIC [14]: 0.06 µg/mL | MIC [15]: 0.06 µg/mL | MIC [16]: 16 µg/mL | MIC [17]: 16 µg/mL

Oc1ccc(CCCCc2ccc(O)c(O)c2)cc1O
growth inhibition (GI) [1]: Non-Toxic | growth inhibition (GI) [2]: Non-Toxic | MIC [3]: 8 µg/mL | MIC [4]: 8 µg/mL | MIC [5]: 8 µg/mL | MIC [6]: 8 µg/mL | MIC [7]: 64 µg/mL | MIC [8]: 32 µg/mL | MIC [9]: 1020 µg/mL | MIC [10]: 512 µg/mL | MIC [11]: 512 µg/mL | MIC [12]: 0.06 µg/mL | MIC [13]: 0.06 µg/mL | MIC [14]: 0.06 µg/mL | MIC [15]: 0.06 µg/mL | MIC [16]: 16 µg/mL | MIC [17]: 16 µg/mL

O=C(NCCc1ccc(O)c(O)c1)c1cc(O)c(O)c(O)c1
growth inhibition (GI) [1]: Non-Toxic | growth inhibition (GI) [2]: Non-Toxic | MIC [3]: 4 µg/mL | MIC [4]: 4 µg/mL | MIC [5]: 4 µg/mL | MIC [6]: 2 µg/mL | MIC [7]: 32 µg/mL | MIC [8]: 16 µg/mL | MIC [9]: 512 µg/mL | MIC [10]: 512 µg/mL | MIC [11]: 256 µg/mL | MIC [12]: 0.06 µg/mL | MIC [13]: 0.03 µg/mL | MIC [14]: 0.03 µg/mL | MIC [15]: 0.03 µg/mL | MIC [16]: 16 µg/mL | MIC [17]: 16 µg/mL

Nc1cc(N)cc(C(=O)NCCc2ccc(O)c(O)c2)c1
growth inhibition (GI) [1]: Non-Toxic | growth inhibition (GI) [2]: Non-Toxic | MIC [3]: 8 µg/mL | MIC [4]: 8 µg/mL | MIC [5]: 8 µg/mL | MIC [6]: 8 µg/mL | MIC [7]: 64 µg/mL | MIC [8]: 32 µg/mL | MIC [9]: 512 µg/mL | MIC [10]: 512 µg/mL | MIC [11]: 512 µg/mL | MIC [12]: 0.06 µg/mL | MIC [13]: 0.06 µg/mL | MIC [14]: 0.06 µg/mL | MIC [15]: 0.06 µg/mL | MIC [16]: 16 µg/mL | MIC [17]: 16 µg/mL

Oc1ccc(CCCCc2cc3cccc4ccc5cccc2c5c43)cc1O
growth inhibition (GI) [1]: Non-Toxic | growth inhibition (GI) [2]: Non-Toxic | MIC [3]: 8 µg/mL | MIC [4]: 8 µg/mL | MIC [5]: 8 µg/mL | MIC [6]: 4 µg/mL | MIC [7]: 64 µg/mL | MIC [8]: 32 µg/mL | MIC [9]: 512 µg/mL | MIC [10]: 512 µg/mL | MIC [11]: 256 µg/mL | MIC [12]: 0.06 µg/mL | MIC [13]: 0.06 µg/mL | MIC [14]: 0.06 µg/mL | MIC [15]: 0.06 µg/mL | MIC [16]: 16 µg/mL | MIC [17]: 16 µg/mL

Nc1ccc(C(=O)NCCc2ccc(O)c(O)c2)cc1
growth inhibition (GI) [1]: Non-Toxic | growth inhibition (GI) [2]: Non-Toxic | MIC [3]: 4 µg/mL | MIC [4]: 4 µg/mL | MIC [5]: 4 µg/mL | MIC [6]: 2 µg/mL | MIC [7]: 64 µg/mL | MIC [8]: 16 µg/mL | MIC [9]: 1020 µg/mL | MIC [10]: 1020 µg/mL | MIC [11]: 512 µg/mL | MIC [12]: 0.06 µg/mL | MIC [13]: 0.06 µg/mL | MIC [14]: 0.06 µg/mL | MIC [15]: 0.06 µg/mL | MIC [16]: 16 µg/mL | MIC [17]: 16 µg/mL

O=C(NCCc1ccc(O)c(O)c1)c1ccc(C(F)(F)F)cc1
growth inhibition (GI) [1]: Non-Toxic | growth inhibition (GI) [2]: Non-Toxic | MIC [3]: 8 µg/mL | MIC [4]: 8 µg/mL | MIC [5]: 8 µg/mL | MIC [6]: 8 µg/mL | MIC [7]: 64 µg/mL | MIC [8]: 64 µg/mL | MIC [9]: 1020 µg/mL | MIC [10]: 1020 µg/mL | MIC [11]: 1020 µg/mL | MIC [12]: 0.06 µg/mL | MIC [13]: 0.06 µg/mL | MIC [14]: 0.06 µg/mL | MIC [15]: 0.03 µg/mL | MIC [16]: 16 µg/mL | MIC [17]: 16 µg/mL
